# An excerpt weighted towards active compounds, which were near 2.9% of everything screened.
# HSP90 inh: HSP90 refolding inhibition in rabbit reticulocyte lysate; luciferase refolding luminescence, 3 h; inhibition, % at 5.6 µM; 290,000 compounds, 0.91% hits; AID 1789;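 active = inhibition above the screen-wide mean plus 3 SD, computed separately per campaign, cut at about 16% in these data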;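 note: 0% = DMSO wells and 100% = 60 µM geldanamycin wells; inhibitors lower the luminescence because luciferase stays unfolded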
# SENP8 block-1: blocks the human protease SENP8; Q96LD8; inhibition, % at 10 µM; 330,000 compounds, 1.2% hits; purified SENP8, Z-RLRGG-aminoluciferin cleavage, luminescence; in the data active = inhibition above about 50%
# SENP8 block-2: blocks human SENP8 cleavage of Nedd8 substrate. inhibition, % at 20 µM. 360,000 compounds, 0.64% hits. AID 602440. Q96LD8. recombinant SENP8, Nedd8 substrate fluorescence; in the data active = inhibition mostly above about 40%, no sharp cut-off; inactive = mostly below about 27%
# SENP6 block: blocks the human protease SENP6; inhibition, % at 10 µM; AID 2599; Recombinant SENP6 catalytic domain, aminoluciferin luminescence; Q9GZR1; 330,000 compounds, 1.8% hits;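 active = inhibition above about 50% at the single tested dose, limit read from the data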;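 note: plate controls were DMSO wells with enzyme for no effect and DMSO wells lacking enzyme for full effect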
# Target sequence (Q9GZR1 628-1112 limits assumed): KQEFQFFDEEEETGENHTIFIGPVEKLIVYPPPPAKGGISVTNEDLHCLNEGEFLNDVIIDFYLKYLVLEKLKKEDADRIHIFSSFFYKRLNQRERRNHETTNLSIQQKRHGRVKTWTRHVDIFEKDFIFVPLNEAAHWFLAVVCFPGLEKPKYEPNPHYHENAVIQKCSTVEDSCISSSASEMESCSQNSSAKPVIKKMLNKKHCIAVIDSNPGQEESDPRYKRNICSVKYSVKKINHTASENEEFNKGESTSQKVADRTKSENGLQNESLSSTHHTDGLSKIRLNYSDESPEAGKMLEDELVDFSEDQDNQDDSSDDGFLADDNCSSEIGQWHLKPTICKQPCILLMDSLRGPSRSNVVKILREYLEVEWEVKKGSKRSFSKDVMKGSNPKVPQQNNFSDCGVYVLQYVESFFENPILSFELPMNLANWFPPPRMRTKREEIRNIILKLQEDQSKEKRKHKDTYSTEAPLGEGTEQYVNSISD
# SENP7 inh: blocks the human protease SENP7. Q9BQF6. recombinant SENP7, Z-RLRGG-aminoluciferin luminescence, 40 min. inhibition, % at 5 µM. 330,000 compounds, 1.5% hits. AID 434973;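 active = inhibition above about 50% at the single test dose, limit read from the data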;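 note: plate controls were DMSO with enzyme for no effect and no enzyme buffer wells for full effect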
# SENP1 inh: blocks the human SENP1 SUMO protease catalytic domain; 360,000 compounds, 0.21% hits; inhibition, % at 10 µM; recombinant SENP1 catalytic domain, CyPet-SUMO1-YPet FRET cleavage; AID 624204;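 active = inhibition at least 30% at 10 µM, raw YFP signal under a set limit, fluorescence ratio 0.5 to 1.5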;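 note: 0% = enzyme with DMSO and 100% = no enzyme wells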
#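 Controls: no-enzyme wells low, DMSO-plus-enzyme wells high control. Test system: human recombinant His6-tagged SENP1 catalytic domain enzyme. Reagent: SFCypet-SUMO1-SFYpet FRET protein substrate, 25 nM final. Doses: one dose per compound, 10 µM, 0.5% DMSO. Detection: FRET, CFP and YFP emission. Timing: 50 min reaction at room temperature.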
# SENP8 confirm: confirmation of human SENP8 protease inhibitors. shares compounds with SENP7 inh. Recombinant SENP8, Z-RLRGG-aminoluciferin luminescence, 60 min. inhibition, % at 12.5 µM. 6,200 compounds, 40% hits. AID 488912;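 active = mean inhibition across replicates above about 50%, limit read from the data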
# SENP6 confirm: confirmation of human SENP6 protease inhibitors | AID 488915 | inhibition, % at 12.5 µM | 6,200 compounds, 58% hits | shares compounds with SENP7 inh | recombinant SENP6, Z-RLRGG-aminoluciferin luminescence
# SENP7 confirm: confirmation of human SENP7 protease inhibitors; AID 488917; recombinant SENP7, Z-RLRGG-aminoluciferin luminescence, 40 min; inhibition, % at 12.5 µM; shares compounds with SENP7 inh; 6,200 compounds, 69% hits
# Casp3 select: caspase-3 inhibition (SENP selectivity assay). 6,200 compounds, 60% hits. shares compounds with SENP7 inh. purified caspase-3, Z-DEVD-aminoluciferin luminescence, 60 min. inhibition, % at 12.5 µM. AID 488918;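 active = mean inhibition above about 50%, limit read from the data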;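 note: plate controls were enzyme with DMSO for no effect and wells without caspase-3 for full effect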
# Luc interf: luminescence interference (SENP counter-screen). inhibition, % at 12.5 µM. AID 488919. 6,200 compounds, 39% hits. Pre-incubated SENP8/Z-RLRGG-aminoluciferin, luciferase luminescence interference. shares compounds with SENP7 inh;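 active = mean inhibition above about 50% when retested at one dose, limit read from the data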;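 note: plate controls were DMSO wells with completed reaction for no effect and substrate without enzyme for full effect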
# * hit, by the source's call; x = not tested or not shown.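 Rule for the calls, unless noted: active = mean inhibition above about 50% in the one-dose retest (limit read from the data); inactive = the rest.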
SMILES,HSP90 inh,SENP8 block-1,SENP8 block-2,SENP6 block,SENP7 inh,SENP1 inh,SENP8 confirm,SENP6 confirm,SENP7 confirm,Casp3 select,Luc interf
O=C1C=C(Nc2ccc(F)cc2)c2ccccc2C1=O,x,72*,-237,82*,45,-3,11,89*,23,40,-4
CC(Cc1ccccc1)NC(=O)CCNNC(=O)c1ccncc1 (stereo not drawn),x,x,19,x,x,-1,x,x,x,x,x
Cc1ccc(C)c(S(=O)(=O)/N=C2\C=C(NS(=O)(=O)c3ccccc3)C(=O)c3ccccc32)c1,0,36,73*,55*,11,1,2,29,-2,6,1
Cc1ccc(-n2nc3ccc(N)cc3n2)cc1C,4,82*,-446,91*,32,-26,-5,94*,101*,82*,52*
O=C(Nc1ccc(Cl)cc1)c1ccc(Br)cc1F,-3,44,14,51*,50,15,20,40,40,40,8
Cc1cc(S(=O)(=O)NC(C)c2nnc3ccccn23)ccc1Br (stereo not drawn),x,4,10,2,-10,-2,x,x,x,x,x
O=C(CC(Nc1ccc(F)cc1)C(=O)O)c1ccccc1 (stereo not drawn),-1,83*,-30,96*,74*,-14,69*,82*,91*,83*,31
CN1CCN(C(=O)c2ccc(OCCOc3ccccc3)cc2)CC1,1,7,11,20,-2,3,x,x,x,x,x
Oc1ccc(-c2csc(-c3cccnc3)n2)c(O)c1,-5,35,-74,66*,55*,0,44,42,82*,54*,58*
Cc1cc(C)nc(NNS(=O)(=O)c2ccc(Cl)cc2)n1,x,5,9,-4,5,1,x,x,x,x,x
COc1ccc(C(=O)CSc2nccn2C)c(OC)c1,-2,2,9,6,24,-2,x,x,x,x,x
COc1cccc(CNc2ccc(Br)cn2)c1O,8,7,19,32,16,1,x,x,x,x,x
Cn1cc(Cl)c(C(=O)Nc2nc3ccccc3s2)n1,9,96*,2,96*,1,3,14,98*,103*,96*,45
C[C@H]1CN([C@@H](C)CO)C(=O)CCCn2nncc2CO[C@@H]1CN(C)S(=O)(=O)c1ccc(-c2ccccc2)cc1,x,x,16,x,x,1,x,x,x,x,x
CC1(C(=O)Nc2cnc3ccccc3c2)CCN1C(=O)CC(c1ccccc1)c1ccccc1 (stereo not drawn),x,x,10,x,x,3,x,x,x,x,x
Cc1ccc(C(C[N+](=O)[O-])c2c(C)[nH]n(-c3ccccc3)c2=O)cc1 (stereo not drawn),2,26,61*,54*,39,-5,25,50,24,3,6
CCc1sc(C(=O)Nc2nccs2)cc1C,15,68*,-8,80*,80*,2,83*,81*,96*,79*,15
CCOc1ccccc1OCCC(=O)Nc1ccc2c(c1)OCO2,x,-5,3,-20,-3,-5,x,x,x,x,x
COc1ccccc1C(CNC(=O)C1CCN(C(=O)Nc2ccccc2)CC1)N1CCCC1 (stereo not drawn),x,-7,11,-1,-4,-1,x,x,x,x,x
C=CCN1C(=O)/C(=C\c2cc(Br)c(OCc3ccccn3)c(OC)c2)SC1=S,-1,2,23,-9,5,3,x,x,x,x,x
O=C(NCc1ccccc1)C(C1CC1)n1c(=O)c(-c2cc3ccccc3[nH]2)nc2ccccc21 (stereo not drawn),x,x,-390,x,x,-15,x,x,x,x,x
CS(=O)(=O)N1N=C(c2cccs2)CC1c1ccccc1 (stereo not drawn),2,-1,-1,19,2,-1,x,x,x,x,x

# Compound activity from PubChem BioAssay.
